According to ChEMBL document CHEMBL1926569, “Novel (E)-1-(4-methyl-2-(alkylamino)thiazol-5-yl)-3-arylprop-2-en-1-ones as potent antimicrobial agents” (2011):
≈ marks a conversion by molar mass, not a printed value.

Columns and labels:
Candida albicans [1] = experiment: Ratio of bifonazole to compound for Candida albicans isolated from human; type: functional
Pseudomonas aeruginosa [2] = experiment: Antibacterial activity against Pseudomonas aeruginosa ATCC 27853 incubated for 24 hrs followed by serial sub-cultivation for 24 hrs by microdilution; type: functional; conditions: ATCC 27853, 24 h
Method in brief: (§1)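 MBC: after the 24 h LB broth microdilution (1.0 × 10⁴ CFU per well, 160 rpm), wells were serially sub-cultured into fresh broth plates and incubated a further 24 h. MBC is the lowest concentration with no visible growth, taken as 99.5% killing of the original inoculum. Duplicate, repeated three times.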

Aspergillus flavus [3] = experiment: Antifungal activity against Aspergillus flavus ATCC 9643 after 72 hrs by serial dilution technique; type: functional; conditions: ATCC 9643, 72 h
Method in brief: (§2)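 Modified microdilution in 96-well plates. Fungi were kept on malt agar at 4 °C. Spores were washed off in sterile 0.85% saline with 0.1% Tween 80. Compounds were dissolved at 1 mg/ml in 5% DMSO with 0.1% Tween 80 and added to malt broth with inoculum. Plates were shaken at 160 rpm for 72 h at 28 °C. Duplicate, repeated three times.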

Aspergillus niger [4] = experiment: Antifungal activity against Aspergillus niger ATCC 6275 incubated for 72 hrs followed by serial sub-cultivation for 72 hrs by serial dilution technique; type: functional; conditions: ATCC 6275, 72 h
Method in brief: (§3)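 MFC: material from 72 h malt broth microdilution wells was serially sub-cultured into fresh broth plates and incubated a further 72 h at 28 °C. Fungicidal concentration is taken from growth after sub-culture. Duplicate, repeated three times.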

Aspergillus niger [5] = experiment: Antifungal activity against Aspergillus niger ATCC 6275 after 72 hrs by serial dilution technique; type: functional; conditions: ATCC 6275, 72 h; method in brief: as §2
Bacillus cereus [6] = experiment: Antibacterial activity against clinical isolate of Bacillus cereus incubated for 24 hrs followed by serial sub-cultivation for 24 hrs by microdilution; type: functional; method in brief: as §1
Penicillium ochrochloron [7] = experiment: Ratio of ketoconazole to compound for Penicillium ochrochloron ATCC 9112; type: functional
Penicillium ochrochloron [8] = experiment: Antifungal activity against Penicillium ochrochloron ATCC 9112 after 72 hrs by serial dilution technique; type: functional; conditions: ATCC 9112, 72 h; method in brief: as §2
Candida albicans [9] = experiment: Antifungal activity against Candida albicans isolated from human incubated for 72 hrs followed by serial sub-cultivation for 72 hrs by serial dilution technique; type: functional; method in brief: as §3
Candida albicans [10] = experiment: Ratio of ketoconazole to compound for Candida albicans isolated from human; type: functional
Talaromyces funiculosus [11] = experiment: Antifungal activity against Penicillium funiculosum ATCC 36839 incubated for 72 hrs followed by serial sub-cultivation for 72 hrs by serial dilution technique; type: functional; conditions: ATCC 36839, 72 h; method in brief: as §3
Aspergillus ochraceus [12] = experiment: Antifungal activity against Aspergillus ochraceus ATCC 12066 after 72 hrs by serial dilution technique; type: functional; conditions: ATCC 12066, 72 h; method in brief: as §2
Trichoderma viride [13] = experiment: Ratio of bifonazole to compound for Trichoderma viride IAM 5061; type: functional
Bacillus cereus [14] = experiment: Antibacterial activity against clinical isolate of Bacillus cereus after 24 hrs by microdilution method; type: functional
Method in brief: (§4)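 Broth microdilution in 96-well plates. Bacterial suspensions were adjusted in sterile saline to 1.0 × 10⁵ CFU/ml, prepared daily and kept at 4 °C. Compound was added to LB broth with 1.0 × 10⁴ CFU per well and shaken at 160 rpm for 24 h at […] (so in the source). MIC is the lowest concentration with no visible growth under a binocular microscope. OD655 was also read. Duplicate, repeated three times.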

Escherichia coli [15] = experiment: Antibacterial activity against Escherichia coli ATCC 35210 incubated for 24 hrs followed by serial sub-cultivation for 24 hrs by microdilution; type: functional; conditions: ATCC 35210, 24 h; method in brief: as §1
Enterococcus faecalis [16] = experiment: Antibacterial activity against Enterococcus faecalis isolated from human incubated for 24 hrs followed by serial sub-cultivation for 24 hrs by microdilution; type: functional; method in brief: as §1
Listeria monocytogenes [17] = experiment: Antibacterial activity against Listeria monocytogenes NCTC 7973 incubated for 24 hrs followed by serial sub-cultivation for 24 hrs by microdilution; type: functional; conditions: NCTC 7973, 24 h; method in brief: as §1
Talaromyces funiculosus [18] = experiment: Ratio of bifonazole to compound for Penicillium funiculosum ATCC 36839; type: functional
Penicillium ochrochloron [19] = experiment: Ratio of bifonazole to compound for Penicillium ochrochloron ATCC 9112; type: functional
Trichoderma viride [20] = experiment: Antifungal activity against Trichoderma viride IAM 5061 incubated for 72 hrs followed by serial sub-cultivation for 72 hrs by serial dilution technique; type: functional; conditions: IAM 5061, 72 h; method in brief: as §3
Pseudomonas aeruginosa [21] = experiment: Antibacterial activity against Pseudomonas aeruginosa ATCC 27853 after 24 hrs by microdilution method; type: functional; conditions: ATCC 27853, 24 h; method in brief: as §4
Escherichia coli [22] = experiment: Antibacterial activity against Escherichia coli ATCC 35210 after 24 hrs by microdilution method; type: functional; conditions: ATCC 35210, 24 h; method in brief: as §4
Aspergillus ochraceus [23] = experiment: Ratio of ketoconazole to compound for Aspergillus ochraceus ATCC 12066; type: functional
Talaromyces funiculosus [24] = experiment: Antifungal activity against Penicillium funiculosum ATCC 36839 after 72 hrs by serial dilution technique; type: functional; conditions: ATCC 36839, 72 h; method in brief: as §2
Trichoderma viride [25] = experiment: Antifungal activity against Trichoderma viride IAM 5061 after 72 hrs by serial dilution technique; type: functional; conditions: IAM 5061, 72 h; method in brief: as §2
Staphylococcus aureus [26] = experiment: Antibacterial activity against Staphylococcus aureus ATCC 6538 incubated for 24 hrs followed by serial sub-cultivation for 24 hrs by microdilution method; type: functional; conditions: ATCC 6538, 24 h; method in brief: as §1
Aspergillus ochraceus [27] = experiment: Ratio of bifonazole to compound for Aspergillus ochraceus ATCC 12066; type: functional
Aspergillus ochraceus [28] = experiment: Antifungal activity against Aspergillus ochraceus ATCC 12066 incubated for 72 hrs followed by serial sub-cultivation for 72 hrs by serial dilution technique; type: functional; conditions: ATCC 12066, 72 h; method in brief: as §3
Listeria monocytogenes [29] = experiment: Antibacterial activity against Listeria monocytogenes NCTC 7973 after 24 hrs by microdilution method; type: functional; conditions: NCTC 7973, 24 h; method in brief: as §4
Pseudomonas aeruginosa [30] = experiment: Ratio of ampicillin MIC to compound MIC for Pseudomonas aeruginosa ATCC 27853; type: functional
Enterococcus faecalis [31] = experiment: Antibacterial activity against Enterococcus faecalis isolated from human after 24 hrs by microdilution method; type: functional; method in brief: as §4
Staphylococcus aureus [32] = experiment: Antibacterial activity against Staphylococcus aureus ATCC 6538 after 24 hrs by microdilution method; type: functional; conditions: ATCC 6538, 24 h; method in brief: as §4
Aspergillus fumigatus [33] = experiment: Antifungal activity against Aspergillus fumigatus isolated from human incubated for 72 hrs followed by serial sub-cultivation for 72 hrs by serial dilution technique; type: functional; method in brief: as §3
Micrococcus flavus [34] = experiment: Antibacterial activity against Micrococcus flavus ATCC 10240 after 24 hrs by microdilution method; type: functional; conditions: ATCC 10240, 24 h; method in brief: as §4
Aspergillus flavus [35] = experiment: Antifungal activity against Aspergillus flavus ATCC 9643 incubated for 72 hrs followed by serial sub-cultivation for 72 hrs by serial dilution technique; type: functional; conditions: ATCC 9643, 72 h; method in brief: as §3
Aspergillus fumigatus [36] = experiment: Ratio of ketoconazole to compound for Aspergillus fumigatus isolated from human; type: functional
Aspergillus ochraceus [37] = experiment: Antifungal activity against Aspergillus ochraceus after 72 hrs by serial dilution technique
Candida albicans [38] = experiment: Antifungal activity against Candida albicans isolated from human after 72 hrs by serial dilution technique; type: functional; method in brief: as §2
Penicillium ochrochloron [39] = experiment: Antifungal activity against Penicillium ochrochloron ATCC 9112 incubated for 72 hrs followed by serial sub-cultivation for 72 hrs by serial dilution technique; type: functional; conditions: ATCC 9112, 72 h; method in brief: as §3
Aspergillus niger [40] = experiment: Ratio of bifonazole to compound for Aspergillus niger ATCC 6275; type: functional
Micrococcus flavus [41] = experiment: Antibacterial activity against Micrococcus flavus ATCC 10240 incubated for 24 hrs followed by serial sub-cultivation for 24 hrs by microdilution; type: functional; conditions: ATCC 10240, 24 h; method in brief: as §1
Salmonella typhimurium [42] = experiment: Antibacterial activity against Salmonella Typhimurium ATCC 13311 incubated for 24 hrs followed by serial sub-cultivation for 24 hrs by microdilution; type: functional, Salmonella enterica subsp. enterica serovar Typhimurium; conditions: Salmonella enterica, ATCC 13311, 24 h; method in brief: as §1
Salmonella typhimurium [43] = experiment: Antibacterial activity against Salmonella Typhimurium ATCC 13311 after 24 hrs by microdilution method; type: functional, Salmonella enterica subsp. enterica serovar Typhimurium; conditions: Salmonella enterica, ATCC 13311, 24 h; method in brief: as §4

MIC (Aspergillus flavus [3]): 29.7 µM (≈ 10 µg/mL)
MIC (Aspergillus niger [5]): 44.5 µM (≈ 15 µg/mL)
MIC (Penicillium ochrochloron [8]): 29.7 µM (≈ 10 µg/mL)
MIC (Aspergillus ochraceus [12]): 29.7 µM (≈ 10 µg/mL)
MIC (Bacillus cereus [14]): 99.3 µM (≈ 33.5 µg/mL)
MIC (Pseudomonas aeruginosa [21]): 74.2 µM (≈ 25 µg/mL)
MIC (Escherichia coli [22]): 74.2 µM (≈ 25 µg/mL)
MIC (Talaromyces funiculosus [24]): 29.7 µM (≈ 10 µg/mL)
MIC (Trichoderma viride [25]): 29.7 µM (≈ 10 µg/mL)
MIC (Listeria monocytogenes [29]): 89 µM (≈ 30 µg/mL)
MIC (Enterococcus faecalis [31]): 74.2 µM (≈ 25 µg/mL)
MIC (Staphylococcus aureus [32]): 59.3 µM (≈ 20 µg/mL)
MIC (Micrococcus flavus [34]): 14.8 µM (≈ 4.99 µg/mL)
MIC (Aspergillus ochraceus [37]): 29.7 µM (≈ 10 µg/mL)
MIC (Candida albicans [38]): 44.5 µM (≈ 15 µg/mL)
MIC (Salmonella typhimurium [43]): 59.3 µM (≈ 20 µg/mL)
SMILES: CNc1nc(C)c(C(=O)/C=C/c2cccc(Br)c2)s1
Ratio (Candida albicans [1]): 10
MBC (Pseudomonas aeruginosa [2]): 74.2 µM (≈ 25 µg/mL)
MFC (Aspergillus niger [4]): 59.3 µM (≈ 20 µg/mL)
MBC (Bacillus cereus [6]): 74.2 µM (≈ 25 µg/mL)
Ratio (Penicillium ochrochloron [7]): 10
MFC (Candida albicans [9]): 59.3 µM (≈ 20 µg/mL)
Ratio (Candida albicans [10]): 10
MFC (Talaromyces funiculosus [11]): 59.3 µM (≈ 20 µg/mL)
Ratio (Trichoderma viride [13]): 10
MBC (Escherichia coli [15]): 74.2 µM (≈ 25 µg/mL)
MBC (Enterococcus faecalis [16]): 74.2 µM (≈ 25 µg/mL)
MBC (Listeria monocytogenes [17]): 89 µM (≈ 30 µg/mL)
Ratio (Talaromyces funiculosus [18]): 10
Ratio (Penicillium ochrochloron [19]): 10
MFC (Trichoderma viride [20]): 59.3 µM (≈ 20 µg/mL)
Ratio (Aspergillus ochraceus [23]): 10
MBC (Staphylococcus aureus [26]): 74.2 µM (≈ 25 µg/mL)
Ratio (Aspergillus ochraceus [27]): 10
MFC (Aspergillus ochraceus [28]): 59.3 µM (≈ 20 µg/mL)
Ratio (Pseudomonas aeruginosa [30]): 10
MFC (Aspergillus fumigatus [33]): 59.3 µM (≈ 20 µg/mL)
MFC (Aspergillus flavus [35]): 74.2 µM (≈ 25 µg/mL)
Ratio (Aspergillus fumigatus [36]): 10
MFC (Penicillium ochrochloron [39]): 59.3 µM (≈ 20 µg/mL)
Ratio (Aspergillus niger [40]): 10
MBC (Micrococcus flavus [41]): 59.3 µM (≈ 20 µg/mL)
MBC (Salmonella typhimurium [42]): 74.2 µM (≈ 25 µg/mL)
